# Assay outcomes (PubChem BioAssay)
# Rows were chosen to be rich in hits. Some 2.6% of all compounds tested hit in one or more screens of this group.
# HTRA1 inhibitor: blocks human HTRA1 serine peptidase | Q92743 | recombinant HTRA1, FP-rhodamine activity-based probe, fluorescence polarization | inhibition, % at 5.96 µM | 340,000 compounds, 0.5% hits | AID 504803; in the data active means inhibition above about 36%;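 further: 0% = enzyme with DMSO and 100% = wells lacking enzyme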
# mABHD4 FP: inhibitors of mouse ABHD4; purified mABHD4, FP-Rh probe fluorescence polarization; inhibition, % at 8.92 µM; 370,000 compounds, 0.54% hits; AID 720543;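 active means inhibition exceeding the mean over every tested compound plus 3 SD, cut at about 30% in these data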;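 further: 0% = plate median of compound wells and 100% = S159A mutant with DMSO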
#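 Assay system: mouse ABHD4 enzyme, wild type / Also added: fluorescent activity-based probe FP-Rh / Doses: single nominal dose of 8.92 µM, 0.89% DMSO final / Timing: 45 min compound pre-incubation plus 60 min probe step, 25 °C / Signal: FP readout, ex 525 nm / em 598 nm / Control set: S159A mutant/DMSO as 100%, compound-well median as 0%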
# PRMT1 FP inh: blocks human protein arginine methyltransferase 1; recombinant PRMT1, activity-based probe fluorescence polarization; inhibition, % at 2.79 µM; 370,000 compounds, 1.3% hits; AID 652257;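 active means inhibition above about 21% made by adding two undisclosed values, limit read from the data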
# Target sequence (Q99873 whole entry, looked up): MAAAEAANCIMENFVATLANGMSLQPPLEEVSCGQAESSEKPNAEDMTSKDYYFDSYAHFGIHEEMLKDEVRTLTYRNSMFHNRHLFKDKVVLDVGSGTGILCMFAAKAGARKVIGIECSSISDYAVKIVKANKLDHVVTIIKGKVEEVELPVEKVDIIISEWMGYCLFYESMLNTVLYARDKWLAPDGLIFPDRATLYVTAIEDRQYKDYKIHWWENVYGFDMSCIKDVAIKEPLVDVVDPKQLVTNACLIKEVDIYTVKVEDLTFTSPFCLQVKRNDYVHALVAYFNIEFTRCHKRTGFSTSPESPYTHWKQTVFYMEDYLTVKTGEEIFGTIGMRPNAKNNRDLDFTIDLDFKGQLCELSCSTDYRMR
# TCR CD3 inh: human TCR-CD3 binding inhibition; AID 651800; TAMRA-labeled TCR probe fluorescence, biochemical; 360,000 compounds, 0.37% hits; inhibition, % at 9.4 µM; in the data active means inhibition above about 19%;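 further: recombinant mutant TCR 2C K166C tagged with TAMRA read by polarization; 0% = receptor in buffer alone and 100% = receptor with positive control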
# SIAE primary: inhibitors of human sialic acid acetylesterase SIAE. Q9HAT2. SIAE FP-Rh probe binding, fluorescence polarization. inhibition, % at 9.66 µM. 370,000 compounds, 0.69% hits. AID 1053197;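 active means inhibition above a cutoff: mean of compounds within the control limits plus 3 SD of those, cut at about 17% in these data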;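 further: 0% = plate median of compound wells and 100% = probe without SIAE protein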
# PRMT1 inh conf: confirmation of human PRMT1 inhibitors | 3,300 compounds, 42% hits | recombinant His-PRMT1, activity-based probe fluorescence polarization | inhibition, % at 2.79 µM | AID 687036 | shares compounds with PRMT1 FP inh;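 active means mean inhibition across replicates above the hit cutoff derived for the earlier primary screen, cut at about 22% in these data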
# Numbers without * were called inactive; . = not tested or not shown.
SMILES,HTRA1 inhibitor,mABHD4 FP,PRMT1 FP inh,TCR CD3 inh,SIAE primary,PRMT1 inh conf
Cc1ccc(/C=C/C(=O)N2CC(C)CC(C)C2)o1 (stereo not given),-5,2,40*,-5,-1,19
N#CCC[C@@H]1CC[C@]2(CCCN(C(=O)c3cccnc3)C2)O1,.,3,-7,.,1,.
Cc1[nH]c(=S)c(C#N)c(-c2ccccc2)c1C(=O)Nc1ccccc1,-1,-6,36*,0,-8,14
Cc1cc2cc(C(c3nnnn3Cc3ccco3)N3CCCCC3)c(=O)[nH]c2cc1C (stereo not given),14,3,30*,-1,0,8
O=C1c2ccccc2CC1Sc1nnc(-c2ccncc2)o1 (stereo not given),7,0,-3,7,1,.
CC(=O)Nc1ccc(S(=O)(=O)NCCSCc2c(Cl)cccc2Cl)cc1,-26,-13,4,0,-15,.
CC1(C)c2ccccc2N2CC(=O)NC21/C=C/c1ccco1 (stereo not given),-2,-18,13,1,2,.
CN(C)c1ccc(C(=O)NCC2CCN(C(=O)C(=O)c3cccs3)CC2)cc1,.,1,0,1,7,.
COc1ccc(OC)c(C2CC(=O)N3CN(c4ccccc4F)CSC3=C2C#N)c1 (stereo not given),-5,3,33*,-3,1,22*
COc1cccc(-c2nc(NC(C)(C)C)c3ccccc3n2)c1O,-13,11,-4,-3,15,.
CC[n+]1c(C)sc2c(C)cc(C)cc21,4,-2,46*,-4,0,20
Cc1cc(-c2n[nH]c(=S)n2/N=C/c2ccc(C)o2)n[nH]1,2,-2,-4,6,6,.
COc1ccc(N2CCN(CCCNC(=O)CCOC(C)(C)C)CC2)cc1,.,7,2,.,6,.
O=C(N/N=C/C=C\c1ccco1)c1cccs1,.,21,33*,-2,11,23*
CCOC(=O)C1CCN(c2nc(N)c3c(N)nc(SCC(=O)O)cc3c2C#N)CC1,15,26,55*,7,-2,26*
Cc1ccc(SSc2cc(C)ccc2N)c(N)c1,-2,14,70*,9,8,87*
CCOC(=O)[C@@]12CCCC3=C1N(CCC3)C(=O)[C@H]2CC(=O)NCc1ccccc1,.,7,2,.,4,.
Cc1nn(Cc2ccc(Cl)cc2Cl)c(C)c1NC(=O)c1nn(C)cc1Cl,-9,1,-1,2,1,.
O=C(CSC1=Nc2ccccc2C2CC=NN12)Nc1ccc2c(c1)OCO2 (stereo not given),-2,-4,41*,3,2,28*
CC(=O)NC1CCCCN(C(C)C)C1=O (stereo not given),.,3,-2,.,-5,.
O=c1c([N+](=O)[O-])c(O)c2ccccc2n1Cc1ccccc1,5,-1,29*,4,3,6
COC(=O)C[C@H]1CC[C@@H]2[C@@H](COc3ccc(NC(=O)c4ccccc4)cc3C(=O)N2C)O1,.,-3,-3,.,-7,.
COC(=O)[C@H]1C[C@@]2(n3ccc4ccccc43)c3ccccc3N(S(=O)(=O)c3ccccc3)[C@H]2N1C(=O)CNC1CCCCC1,.,16,2,.,-5,.
S=c1[nH]nc([C@@H]2C[C@H]2c2ccccc2)n1-c1ccccc1Cl,-2,5,4,-5,-1,.
O=C(CSc1nc2[nH]c(=O)cc(O)c2s1)NCCc1ccccc1,0,8,3,5,3,.
SMILES,HTRA1 inhibitor,mABHD4 FP,PRMT1 FP inh,TCR CD3 inh,SIAE primary,PRMT1 inh conf
CCC(C)(C)n1nnnc1C(c1ccc2ncccc2c1)N1CCN(c2ccc(O)cc2)CC1 (stereo not given),11,18,27*,-3,2,2
O=C(O)CC(SCC(=O)Nc1ccc(S(=O)(=O)N2CCCC2)cc1)C(=O)O (stereo not given),0,2,45*,0,-4,39*
CCN1CCN(C(=S)c2ccc(O)cc2)CC1,5,2,81*,-3,-3,52*
CC(=O)Nc1ccc(SCC(=O)N(C)CC(=O)Nc2ccccc2Cl)cc1,4,5,58*,-2,-1,61*
O=[N+]([O-])c1cc(C(F)(F)F)ccc1NC1CCN(Cc2ccccc2)C1 (stereo not given),-5,-2,-3,0,8,.
COC1=C(Nc2ccccc2OC)C(=O)c2ccccc2C1=O,.,1,5,-4,-1,.
O=C1C=CC(=Nc2ccc3c(c2)Cc2cc(F)ccc2-3)O1,-10,4,74*,4,-6,87*
O=CN1CCc2scc[n+]2-c2ccccc21,1,4,41*,4,-3,30*
CCN(CC)c1ccc(N)cc1S(=O)(=O)Nc1ccccc1OC,17,7,46*,-1,5,14
COc1ccc(S[C@]2(C(=O)N3CCOCC3)CC(=O)N(C(=O)c3ccccc3)[C@@H]2c2ccc(OC)cc2)cc1,.,2,80*,.,8,77*
CSc1ccccc1OCc1cc(C(=O)N(C)Cc2ccc(C)o2)no1,-23,-15,25*,1,5,28*
CCN(C(=O)CSc1nnc(-c2cccc(F)c2)n1N)c1c(N)n(Cc2ccccc2)c(=O)[nH]c1=O,-1,0,16,0,-6,.
COc1cccc(-n2c(=S)sc3c(=O)n(-c4ccccc4OC)c(=S)[nH]c32)c1,-15,-1,82*,0,0,21
COc1cc(/C=C/C(=O)Nc2ccc(OC)c(S(=O)(=O)N3CCOCC3)c2)ccc1OC(F)F,-28,-43,3,1,-33,.
COc1ccc(NC(=O)CSc2nnc(-c3cccnc3)o2)c(OC)c1,3,-1,28*,-7,-3,36*
COCC1CN(CCc2ccc(F)cc2)S(=O)(=O)c2c(OCCN3C(=O)[C@@H]4[C@H](C3=O)[C@@H]3C=C[C@H]4C3)cccc2O1 (stereo not given in full),.,0,0,-6,1,.
O=C(NC1=NCCS1)c1csc2ccccc12,-1,-3,27*,1,0,9
O=C(O)CSc1nnc(NC(=O)c2ccc3c(c2)OCO3)s1,6,2,-3,2,0,.
CCOC(=O)N1CCN(C(=O)C[C@H]2C[C@@]3(C(=O)OC)C(=C[C@H](C(C)(C)C)O[C@@H]3C)N(Cc3ccccc3)C2=O)CC1,.,5,0,0,-6,.
CCOC(=O)C1=C(C)N=c2s/c(=C/c3cccc(OCC(=O)O)c3)c(=O)n2C1c1ccc(F)cc1 (stereo not given),.,-23,41*,1,-16,0
Cc1ccc(-c2cc(-c3ccc(F)cc3)c(C#N)c(N)n2)o1,17,7,46*,-2,-10,20
